What is called inhibition is the change of the read-out against control, counted positive when it falls.

Drawing on PubChem BioAssay AID624466 (The Scripps Research Institute Molecular Screening Center, 2012), this text covers inhibition for 84 compounds.

The campaign covered roughly 360,000 compounds. About 5,400 (1.5%) were called active. The sample holds actives, similar compounds and a random draw of the others, so the mix is not that of the screen. Unmarked numbers belong to inactive results.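 How the source made its calls: active means inhibition above a per-plate cutoff, the mean inhibition of test compounds on that plate plus 3 SD (cut at about 49% in these data); inactive means the rest.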

The target of this test is Trace amine-associated receptor 1 (Homo sapiens) (UniProt Q96RJ0). Kind of test: blockers of beta-PEA-driven TAAR1 calcium signal – Fluo-8 calcium fluorescence, CHO RD-HGA16 cells, primary screen (AID 624466).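 Further: 0% = DMSO plus EC80 beta-PEA response and 100% = DMSO alone without agonist.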 The note with it: CHO RD-HGA16 TAAR1, Fluo-8 calcium fluorescence, antagonist; at 3 µM; stronger effect = higher value. The gist of the method: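 Material: CHO RD-HGA16 cells bearing hTAAR1; compound dosing: one-point dosing, 3 µM nominal final; schedule: dye loading 75 min at 37 °C, then 30 min room temperature; measured by: calcium fluorescence with Fluo-8; control set: vehicle and agonist controls; replication: n of 1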
Chain of Trace amine-associated receptor 1 (Homo sapiens) (Q96RJ0 whole entry, looked up): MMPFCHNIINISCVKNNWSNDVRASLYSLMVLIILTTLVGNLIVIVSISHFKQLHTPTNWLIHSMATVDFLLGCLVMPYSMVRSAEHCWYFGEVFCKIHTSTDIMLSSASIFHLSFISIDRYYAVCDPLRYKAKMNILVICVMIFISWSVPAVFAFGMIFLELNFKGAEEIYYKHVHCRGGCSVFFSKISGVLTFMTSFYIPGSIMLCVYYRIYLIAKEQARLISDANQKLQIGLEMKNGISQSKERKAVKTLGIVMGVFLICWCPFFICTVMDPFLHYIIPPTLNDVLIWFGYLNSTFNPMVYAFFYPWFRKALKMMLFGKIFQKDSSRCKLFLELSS
For the compound `O=C(NC1CCC(O)CC1)c1ccccc1OCc1ccc(F)cc1` (centres undefined), the inhibition is -21.4%. The value for `COc1cccc(N2CCN(C(=O)Nc3ccc4c(c3)NC(=O)CO4)CC2)c1` was 11.5%; that for `C#CCOc1ccc(/C=C2/C(=O)ON=C2C)cc1OCC` was 12.6%; that for `CCOC(=O)C1CCN(C(=O)C2(NC(=O)Nc3cccc(F)c3)CCCCC2)CC1` was -26.8%.

Regarding `COc1ccc(CC(N)c2csc(NC(=O)NC(c3ccccc3)c3ccccc3)n2)cc1` (centres undefined), the inhibition was 12.4%. On to `COc1ccc(N/N=C2/CCCCC2=O)cc1`, for which the inhibition is -11.3%. The figure for `Cc1ccc(N(C(=O)CC2NC(=O)NC2=O)C2(C(=O)NC3CCCC3)CCCCC2)cc1` (centres undefined) is -7.81%. As to `COc1ccc2[nH]c(C(=O)Nc3ccccc3Cl)cc2c1`, the inhibition was -23.7%.

In the case of `CC(=O)c1c(C)[nH]c(C(=O)COC(=O)c2cccs2)c1C`, the inhibition was 36%.

On to `COc1ccc(NS(=O)(=O)c2ccc(Oc3c(C#N)cccc3C#N)cc2)cc1`, for which the inhibition is 38.8%. The value for `COC(=O)c1cc2c(c3c4ccccc4n(S(=O)(=O)c4cccc(C)c4)c13)C(=O)N(Cc1ccccc1)C2` was -30.3%; that for `CS(=O)(=O)N1CCc2cc(C(=O)Nc3ccccc3Br)ccc21` was 23.9%; that for `COCCNC(=S)N(C)[C@H]1C[C@H]2c3[nH]c4ccccc4c3CCN2C[C@H]1[C@H](C)O` was -4.21%. The figure for `COC(=O)Cc1nnn2c1[C@H](C)[C@H](c1ccccc1Br)OCC2` is 73.5% (active). The figure for `CC(C)(C)n1nc(C2CC2)c(Br)c1NC(=O)c1ccccc1F` is -16.1%. Consider `CCCc1cc(C(=O)Nc2ccc(C(=O)OC)cc2)cs1`, for which the inhibition is 50.5% (active). Turning to `Cc1cccc(C)c1NC(=O)C(c1cccc2ccccc12)n1c(=O)c(-c2ccco2)nc2ccccc21` (centres undefined), the inhibition is -9.07%. `CCC(C(=O)Nc1c(C)cccc1C)n1c(-c2cc(C)cs2)nc2ccccc21` (centres undefined): the inhibition was -17.6%.

`CC(C)(O)C1=C[N+](=O)CC=C1`: the inhibition is 2.41%.

Regarding `OC(COc1ccccc1)CN1CCN(c2cccc(Cl)c2)CC1` (centres undefined), the inhibition was -33.9%. The value for `COc1cc(NC(=O)C2=CC(c3ccc(C)cc3)=NS(=O)(=O)N2C)cc(OC)c1OC` was -7.77%; that for `C[n+]1ccc(/C=C/c2c[nH]c3ccccc23)cc1` was -4.64%. The value for `O=C(Nc1ccc(-c2nnc(-c3ccccc3)o2)cc1)c1ccc(Br)o1` was 71% (active).

With `c1ccc(Nc2nc(N3CCOCC3)c3ccccc3n2)cc1`, the inhibition is 74.1% (active). Consider `Brc1ccc(COCCc2cn(Cc3ccccc3)c3ccccc23)cc1`, for which the inhibition was -22%. `Cn1c(-c2ccc(F)cc2)cnc1SCC(=O)NCc1ccco1`: the inhibition is -3.37%. The value for `O=C(NCc1ccccc1)C1c2ccccc2OCC(=O)N1CCCN1CCOCC1` (centres undefined) was -17.4%. The figure for `Cc1ccc(CNC(=O)c2cccnc2Cl)cc1` is 0.77%; for `C[C@H](NC(=O)c1nc[nH]c1C(=O)NCC(=O)OC(C)(C)C)C(=O)OCc1ccccc1` it is 60.9% (active). The figure for `O=C(Cc1ccccc1)Nc1c(Cl)ccc2nsnc12` is 3.32%; for `N#Cc1ccc(C(c2nnnn2CCc2ccccc2)N2CCCCCC2)cc1` (centres undefined) it is 19.8%; for `Cc1cc(=O)[nH]c2nnnn12` it is -7.21%.

With `Cc1ccc(C)c(S(=O)(=O)n2cnc3ccccc32)c1`, the inhibition was -29.5%. The figure for `O=C(O)c1ccc(-n2cccc2)cc1O` is 6.36%; for `CCc1ccc(NC(=O)C(=O)N/N=C(\C)CC(=O)NCCOC)cc1` it is -6%. The value for `Cc1cccc(S(=O)(=O)CC(=O)Nc2nc(-c3ccccc3)cs2)c1` was 53.8% (active); that for `CC(NC(=O)Nc1ccccc1)c1ccccc1` (centres undefined) was 8.89%; that for `CC(C)C[C@H](NC(=O)CC1CCCC1)C(=O)N1CCC[C@H]1C(=O)NCc1ccccc1` was -24.5%. The figure for `CC1(C)OC(=O)C2=C(C[C@@H](C3CC3)O[C@H]2CCc2cccc(Cl)c2)O1` is -4.58%; for `COc1ccc(C(=O)NC(C)CCc2ccccc2)c(OC)c1` (centres undefined) it is -22.5%; for `Cc1cccc(C)c1NC(=O)CNC(=O)C1CCCC1` it is 100% (active).

With `CC(C)(C)NC(=O)CN(C(=O)c1csnn1)c1ccccc1-c1ccccc1`, the inhibition is 5.99%.

On to `CC(C)NC(=O)N1Cc2cc(C(=O)NCC(F)(F)F)nc(-c3cccc(-c4cc5ccccc5o4)c3)c2[C@@H]1CCO`, for which the inhibition is 51.9% (active). Consider `O=S1(=O)c2c(cccc2N2CCCC2)O[C@H](COCc2ccccc2)CN1C1CC1`, for which the inhibition was 23.8%. For the compound `Cc1ccccc1S(=O)(=O)N1[C@@H](c2cccc(Cl)c2)C(C(=O)OC(C)(C)C)=CC[C@H]1c1ccc(Cl)cc1`, the inhibition is -16.6%. As for `COc1ccccc1C(=O)Nc1ccc(Nc2ccccc2)cc1`, the inhibition was 1.01%. The figure for `C/C(=N\NC(=O)c1cc(-c2ccc(O)cc2)nc2ccccc12)c1cccnc1` is -2.53%. Take `C=CCC[C@@H](CCCCC)OC(=O)/C=C/[C@@H](O)[C@H](O)C[C@H](O)CC=C`: the inhibition was -5.68%. The value for `CC(=O)Nc1ccccc1OC(C)C(=O)N1CCC(C)CC1` (centres undefined) was -3.93%; that for `Cc1cc2c(nc1C)CCCN2C` was 0.43%. The value for `COc1ccc(C(=O)NC2CCCc3c2cnn3-c2cccc(C)c2C)c(OC)n1` (centres undefined) was 62.1% (active); that for `Cn1nnc(NC(=S)NC(=O)c2ccccc2)n1` was -35%. The value for `O=C(CSc1nc2[nH]c(=O)[nH]c(=O)c2s1)Nc1cccc(F)c1` was -17.1%. Regarding `CCc1c(-c2ccc(F)cc2)ncn1Cc1cccc(-c2ccccc2)c1`, the inhibition is 34.5%. The figure for `CC(=O)C1=CCC(c2ccccc2)N(S(=O)(=O)c2ccc(C)cc2)C1` (centres undefined) is -17.1%; for `COc1ccc(C(=O)NCC[N+](C)(C)C)cc1` it is -19.6%. Regarding `COc1ccc(C(=O)Nc2ccc(C(=O)NCC3CCCO3)cc2)c(OC)c1OC` (centres undefined), the inhibition is -23%.

Turning to `COc1ccccc1CNC(=O)c1ccc(CS(=O)(=O)c2ccccc2)o1`, the inhibition was 26.5%. The value for `O=S(=O)(NCCc1ccccn1)c1cc(Cl)cc(Cl)c1O` was -19.9%. For `Cc1ncc([N+](=O)[O-])n1CCOC(=O)c1ccc(Br)cc1`, the inhibition is 11.2%. The value for `O=C1Nc2c(Br)cc(Br)cc2C1(O)N1CCOCC1` (centres undefined) was 1.94%. For `O=C(NCCN1C(=O)S/C(=C\c2cccnc2)C1=O)c1ccc(S(=O)(=O)N2CCCC2)cc1`, the inhibition is 49.1% (active).

As to `COc1cccc(-c2cc(CNC(=O)[C@@H](Cc3ccccc3)NC(=O)[C@H]3O[C@@H](n4cnc(C(N)=O)n4)[C@H](O)[C@@H]3O)no2)c1`, the inhibition is -23.1%. The value for `CCOc1ncccc1C(=O)OCC(=O)Nc1cccc(S(=O)(=O)N2CCCCCC2)c1` was 63.8% (active); that for `CC[C@@H]1CCCCc2ccccc2[C@@H](C(=O)C[C@H](O)CC(C)=O)OC1=O` was 13.4%. Consider `COc1ccc2[nH]cc(/C=C(/C#N)S(=O)(=O)c3ccccc3)c2c1`, for which the inhibition is 51% (active). The figure for `Cc1cc(NC(=O)COC(=O)c2ccc(F)c(S(=O)(=O)N3CCOCC3)c2)no1` is -19.8%; for `COc1ccc(N(CC(=O)N/N=C/c2cccc3c2OCCO3)S(=O)(=O)c2ccc(NC(C)=O)cc2)cc1` it is 29.3%; for `O=C1NC[C@H](Cc2ccc(O)cc2)N(C[C@@H]2CCCN2C[C@H](Cc2ccccc2)N2C[C@H](Cc3ccccc3)N(CC3CCCCC3)C(=O)C2=O)C1=O` it is -20.1%. Turning to `CCOC(=O)N1CCC(=NNC(N)=O)CC1`, the inhibition was 5.25%. The value for `Cc1ccnc(N2C(=O)c3ccccc3C2Nc2ccc3c(c2)OCCO3)c1` (centres undefined) was -4.03%; that for `C=CC[C@]12C[C@@]3(O[C@H](c4ccc(C(F)(F)F)cc4)N=C3C[C@H](c3ccc(OC)cc3)[C@H]1C)N(C1CCN(Cc3ccccc3)CC1)C2=O` was -52.6%; that for `CC(=O)N1CCc2cc(S(=O)(=O)NC3CCCCC3)ccc21` was 6.97%. The value for `Cc1ccc(C)c(S(=O)(=O)N2CCN(c3ncnc4sccc34)CC2)c1` was 65.3% (active). For the compound `CSc1nc(-c2ccccc2)nc(C(Cl)Cl)n1`, the inhibition is 58.9% (active).

Take `CCOc1ccc(CCN2C(=O)C(=O)N([C@@H](Cc3ccc(O)cc3)CN3CCC[C@H]3CN3C(=O)C(=O)NC[C@@H]3CC(C)C)C[C@@H]2Cc2ccccc2)cc1`: the inhibition is -8.01%. The value for `Cc1nc(N2CCOCC2)c2c(C)c(C(=O)Nc3ccc(C(F)(F)F)cc3)sc2n1` was 15.7%; that for `O=c1[nH]c(CSc2ncc(-c3ccc(F)cc3)n2Cc2ccco2)nc2ccccc12` was 67.8% (active); that for `CCOc1ccc2[nH]c(=O)c(CN(CCCO)S(=O)(=O)c3ccc(F)cc3)cc2c1` was 28.9%. The figure for `COc1ccc(-c2nc3ccccc3c(=O)n2CCc2ccc(O)cc2)cc1` is 58.4% (active). `O=C1Nc2ccccc2-n2nnnc2C1N1CCN(c2cccc(C(F)(F)F)n2)CC1` (centres undefined): the inhibition is 7.81%. On to `COc1ccc(Cl)cc1NC(=O)CCS(=O)(=O)c1cc2c(cc1C)NC(=O)CO2`, for which the inhibition was 63.3% (active). The figure for `O=C(C(=O)N1CCN(c2ccccc2)CC1)c1ccc2c(c1)OCO2` is -15%. The value for `O=C(NCCCc1ccccc1)C1CCC(=O)N(CCc2ccc(Cl)cc2)C1` (centres undefined) was 2.14%.
